In ChEMBL document CHEMBL1132287, “Selective, tight-binding inhibitors of integrin alpha4beta1 that inhibit allergic airway responses” (J Med Chem, 1999):
*1 amine or outer side, *2 acyl side, *3 side chain or, on linkers, in order; H or OH if unused. Where a SMILES comes first, the peptide text is derived from it. [ ]: non-standard residue; d: D form. The star is where a group is joined. X1 = O=C(Cc1ccc(N[*:1])cc1)[*:2]; NH(2-Me-phenyl) = Cc1ccccc1N*; PhAc = O=C(Cc1ccccc1)*; CO = O=C([*:1])[*:2]; Ahx = NCCCCCC(=O)O

Key:
[1] = target: Intercellular adhesion molecule (ICAM-1), Integrin alpha-L/beta-2 (Homo sapiens, UniProt P05107+P05362+P20701); test: Inhibition of ICAM-1 transfected CHO cell adhesion to integrin alphaL-beta2 of human JY cells; assay type: cell-based
Intercellular adhesion molecule (ICAM-1), Integrin alpha-L/beta-2, sequence (P20701 whole entry): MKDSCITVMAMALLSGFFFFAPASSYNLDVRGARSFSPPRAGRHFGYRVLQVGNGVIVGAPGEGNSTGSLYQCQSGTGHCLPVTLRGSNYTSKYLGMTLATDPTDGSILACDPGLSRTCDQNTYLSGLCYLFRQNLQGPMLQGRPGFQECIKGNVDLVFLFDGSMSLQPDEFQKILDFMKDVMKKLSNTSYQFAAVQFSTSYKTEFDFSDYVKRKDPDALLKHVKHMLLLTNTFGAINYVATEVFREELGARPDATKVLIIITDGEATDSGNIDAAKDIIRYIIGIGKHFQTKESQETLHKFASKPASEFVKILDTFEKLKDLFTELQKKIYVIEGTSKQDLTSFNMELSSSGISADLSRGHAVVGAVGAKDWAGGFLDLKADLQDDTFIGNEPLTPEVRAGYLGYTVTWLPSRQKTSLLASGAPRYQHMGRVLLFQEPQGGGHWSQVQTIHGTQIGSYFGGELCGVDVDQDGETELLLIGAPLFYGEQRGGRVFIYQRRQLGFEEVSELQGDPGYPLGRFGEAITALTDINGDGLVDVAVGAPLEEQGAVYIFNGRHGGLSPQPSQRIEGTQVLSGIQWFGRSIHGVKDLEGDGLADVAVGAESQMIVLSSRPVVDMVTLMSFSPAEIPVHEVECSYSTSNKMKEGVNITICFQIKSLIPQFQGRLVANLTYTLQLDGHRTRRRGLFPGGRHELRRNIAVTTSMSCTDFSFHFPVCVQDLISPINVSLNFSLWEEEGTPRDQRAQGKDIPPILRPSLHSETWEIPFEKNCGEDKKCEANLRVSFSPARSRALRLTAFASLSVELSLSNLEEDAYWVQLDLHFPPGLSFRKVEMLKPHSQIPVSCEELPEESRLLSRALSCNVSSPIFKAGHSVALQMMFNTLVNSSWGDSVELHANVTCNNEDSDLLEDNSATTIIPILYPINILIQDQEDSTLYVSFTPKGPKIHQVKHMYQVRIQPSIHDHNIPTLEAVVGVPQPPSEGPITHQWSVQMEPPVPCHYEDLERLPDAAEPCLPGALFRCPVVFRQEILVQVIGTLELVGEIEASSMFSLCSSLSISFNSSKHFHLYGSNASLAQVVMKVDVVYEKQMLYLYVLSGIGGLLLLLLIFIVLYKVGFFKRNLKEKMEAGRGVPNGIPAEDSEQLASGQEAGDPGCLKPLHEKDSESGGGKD
Intercellular adhesion molecule (ICAM-1), Integrin alpha-L/beta-2, sequence (P05362 whole entry): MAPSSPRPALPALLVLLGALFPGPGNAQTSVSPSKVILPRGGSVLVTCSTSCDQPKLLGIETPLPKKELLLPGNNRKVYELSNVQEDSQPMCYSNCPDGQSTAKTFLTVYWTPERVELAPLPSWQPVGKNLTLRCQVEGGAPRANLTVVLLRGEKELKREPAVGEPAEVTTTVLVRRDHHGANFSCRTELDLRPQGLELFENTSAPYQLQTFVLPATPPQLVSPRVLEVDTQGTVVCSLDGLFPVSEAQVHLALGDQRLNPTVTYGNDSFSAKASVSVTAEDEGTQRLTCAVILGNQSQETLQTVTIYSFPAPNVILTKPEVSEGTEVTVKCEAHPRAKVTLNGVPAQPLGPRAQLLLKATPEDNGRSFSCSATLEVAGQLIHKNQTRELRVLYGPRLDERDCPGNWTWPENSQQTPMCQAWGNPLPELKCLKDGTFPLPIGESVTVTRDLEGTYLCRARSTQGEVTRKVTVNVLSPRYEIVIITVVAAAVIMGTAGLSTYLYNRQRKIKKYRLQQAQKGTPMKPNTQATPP
Intercellular adhesion molecule (ICAM-1), Integrin alpha-L/beta-2, sequence (P05107 whole entry): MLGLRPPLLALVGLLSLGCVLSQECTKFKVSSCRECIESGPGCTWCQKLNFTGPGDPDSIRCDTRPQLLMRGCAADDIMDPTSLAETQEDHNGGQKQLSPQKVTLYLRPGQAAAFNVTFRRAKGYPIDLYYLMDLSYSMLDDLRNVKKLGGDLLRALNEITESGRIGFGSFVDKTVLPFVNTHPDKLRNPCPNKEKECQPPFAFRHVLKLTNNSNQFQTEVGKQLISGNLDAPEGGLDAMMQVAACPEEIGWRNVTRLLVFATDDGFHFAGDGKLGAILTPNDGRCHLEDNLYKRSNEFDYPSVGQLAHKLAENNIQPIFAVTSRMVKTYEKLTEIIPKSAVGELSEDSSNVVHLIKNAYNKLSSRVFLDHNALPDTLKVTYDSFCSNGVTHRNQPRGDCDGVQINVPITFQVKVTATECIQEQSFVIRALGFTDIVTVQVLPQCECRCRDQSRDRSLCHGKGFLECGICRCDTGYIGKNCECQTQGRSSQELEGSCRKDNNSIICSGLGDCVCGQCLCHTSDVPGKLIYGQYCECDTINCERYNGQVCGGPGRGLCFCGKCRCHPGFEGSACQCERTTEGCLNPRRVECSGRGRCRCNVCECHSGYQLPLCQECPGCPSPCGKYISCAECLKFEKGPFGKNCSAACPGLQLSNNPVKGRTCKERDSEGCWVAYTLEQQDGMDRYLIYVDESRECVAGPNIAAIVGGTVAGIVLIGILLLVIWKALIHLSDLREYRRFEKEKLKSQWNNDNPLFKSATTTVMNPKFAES

Integrin alpha-4/beta-1 [2] = target: T1, Integrin alpha-4/beta-1 (Homo sapiens, UniProt P05556+P13612); test: Inhibition of integrin alpha4-beta1 adhesion to Jurkat cells; assay type: cell-based
T1 sequence (P05556 whole entry, one chain of several): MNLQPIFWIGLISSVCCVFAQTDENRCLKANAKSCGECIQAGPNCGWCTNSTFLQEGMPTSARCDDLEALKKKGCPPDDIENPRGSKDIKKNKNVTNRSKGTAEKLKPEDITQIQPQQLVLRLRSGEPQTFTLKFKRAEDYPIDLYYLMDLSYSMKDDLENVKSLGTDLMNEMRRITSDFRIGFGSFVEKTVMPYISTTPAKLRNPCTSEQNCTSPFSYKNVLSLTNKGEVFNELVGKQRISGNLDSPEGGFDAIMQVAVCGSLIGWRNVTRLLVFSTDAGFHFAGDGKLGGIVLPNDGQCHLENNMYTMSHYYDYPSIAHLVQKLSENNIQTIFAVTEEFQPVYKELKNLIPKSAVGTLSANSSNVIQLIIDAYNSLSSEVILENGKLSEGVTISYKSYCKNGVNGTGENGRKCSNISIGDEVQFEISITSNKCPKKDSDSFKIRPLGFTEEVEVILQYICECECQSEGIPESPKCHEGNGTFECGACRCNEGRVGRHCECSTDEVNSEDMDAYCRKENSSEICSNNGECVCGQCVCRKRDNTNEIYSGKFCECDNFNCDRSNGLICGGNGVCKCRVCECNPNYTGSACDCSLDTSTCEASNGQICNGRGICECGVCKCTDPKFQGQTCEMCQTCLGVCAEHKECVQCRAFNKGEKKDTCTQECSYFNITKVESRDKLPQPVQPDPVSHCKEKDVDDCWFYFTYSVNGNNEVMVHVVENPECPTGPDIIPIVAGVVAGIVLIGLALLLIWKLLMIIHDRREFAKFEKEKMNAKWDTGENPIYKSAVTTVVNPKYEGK
Procedure, shortened: (§1)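 BCECF-AM-labeled Jurkat cells (20 min, 37 °C) incubated 30 min with serial inhibitor dilutions or vehicle plus 1 mM MnCl2 in wells coated overnight at 4 °C with 1 ug/mL CS-1–BSA conjugate; after washing, bound cells read by fluorescence at 530 nm.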

[3] = target: Integrin alpha-IIb/beta-3 (Homo sapiens, UniProt P05106+P08514); test: Inhibition of integrin alphaIIb-beta3 adhesion to human citreated platelets
Integrin alpha-IIb/beta-3, sequence (P05106 27-788 limits assumed): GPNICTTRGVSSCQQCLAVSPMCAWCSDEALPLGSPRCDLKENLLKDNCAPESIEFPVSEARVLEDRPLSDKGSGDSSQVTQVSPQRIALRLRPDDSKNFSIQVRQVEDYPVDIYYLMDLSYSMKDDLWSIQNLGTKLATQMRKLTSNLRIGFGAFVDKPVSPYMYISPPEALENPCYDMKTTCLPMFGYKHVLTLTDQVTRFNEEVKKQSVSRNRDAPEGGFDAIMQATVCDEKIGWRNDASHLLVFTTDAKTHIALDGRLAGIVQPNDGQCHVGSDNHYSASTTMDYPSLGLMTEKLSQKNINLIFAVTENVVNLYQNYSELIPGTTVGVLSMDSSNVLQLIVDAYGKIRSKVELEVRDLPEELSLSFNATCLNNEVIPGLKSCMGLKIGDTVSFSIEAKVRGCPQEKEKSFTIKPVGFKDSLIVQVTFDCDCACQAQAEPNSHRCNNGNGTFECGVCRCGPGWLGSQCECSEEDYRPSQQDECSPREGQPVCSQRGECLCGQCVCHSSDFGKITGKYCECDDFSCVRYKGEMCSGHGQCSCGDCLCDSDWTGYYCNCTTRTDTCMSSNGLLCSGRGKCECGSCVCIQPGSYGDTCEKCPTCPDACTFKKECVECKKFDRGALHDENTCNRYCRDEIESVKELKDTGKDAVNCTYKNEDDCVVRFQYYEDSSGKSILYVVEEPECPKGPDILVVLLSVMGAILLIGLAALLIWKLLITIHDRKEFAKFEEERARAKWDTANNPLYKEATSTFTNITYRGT
Integrin alpha-IIb/beta-3, sequence (P08514 32-887 limits assumed): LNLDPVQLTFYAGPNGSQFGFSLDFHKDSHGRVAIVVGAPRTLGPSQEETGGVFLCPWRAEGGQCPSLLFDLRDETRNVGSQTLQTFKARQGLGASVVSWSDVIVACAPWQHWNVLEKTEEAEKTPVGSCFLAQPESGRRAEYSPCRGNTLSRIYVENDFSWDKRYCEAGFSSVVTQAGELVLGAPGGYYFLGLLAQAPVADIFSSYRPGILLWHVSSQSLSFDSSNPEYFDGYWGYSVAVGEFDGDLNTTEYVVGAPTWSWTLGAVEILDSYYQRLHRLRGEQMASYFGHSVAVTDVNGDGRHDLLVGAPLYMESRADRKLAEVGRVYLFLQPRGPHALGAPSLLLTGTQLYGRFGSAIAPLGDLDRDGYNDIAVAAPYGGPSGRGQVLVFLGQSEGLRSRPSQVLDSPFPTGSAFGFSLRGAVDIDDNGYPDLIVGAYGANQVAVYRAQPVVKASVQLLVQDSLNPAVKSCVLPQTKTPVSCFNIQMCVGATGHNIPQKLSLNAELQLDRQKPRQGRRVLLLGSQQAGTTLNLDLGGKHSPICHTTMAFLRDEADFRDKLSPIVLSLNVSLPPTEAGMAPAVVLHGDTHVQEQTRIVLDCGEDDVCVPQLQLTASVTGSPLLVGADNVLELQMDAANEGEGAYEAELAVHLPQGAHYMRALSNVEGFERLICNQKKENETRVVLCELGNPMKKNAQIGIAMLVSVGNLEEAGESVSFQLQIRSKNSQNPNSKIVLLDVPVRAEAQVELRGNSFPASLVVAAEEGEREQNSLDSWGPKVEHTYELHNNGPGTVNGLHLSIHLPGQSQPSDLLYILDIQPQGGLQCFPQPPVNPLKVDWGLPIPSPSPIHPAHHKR
Integrin alpha-IIb/beta-3, sequence (P08514 891-1039 limits assumed): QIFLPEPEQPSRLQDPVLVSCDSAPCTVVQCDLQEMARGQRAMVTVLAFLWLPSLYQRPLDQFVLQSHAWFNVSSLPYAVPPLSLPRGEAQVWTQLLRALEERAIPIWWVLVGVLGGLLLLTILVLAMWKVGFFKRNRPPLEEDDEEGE

[4] = Inhibition of integrin alpha6-beta1 adhesion using K562 cells expressing alpha-6; assay type: cell-based, Homo sapiens
Procedure, shortened: (§2)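 BCECF-AM-labeled cells incubated 30 min at room temperature with inhibitor (1 nM–100 uM serial dilutions) or vehicle plus 1 mM MnCl2 in wells coated overnight at 4 °C with ligand; bound cells read at 530 nm. alpha4beta7: JY cells on CS-1–BSA 1 ug/mL; alpha5beta1: K562 on human 120 kD fibronectin fragment 5 ug/mL; alpha6beta1: alpha6-K562 on mouse laminin 20 ug/mL. IC50 from inhibition curves.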

[5] = Inhibition of integrin alpha1-beta1 adhesion using K562 cells expressing alpha-1; assay type: cell-based, Homo sapiens
Integrin alpha-4/beta-7 = target: T2, Integrin alpha-4/beta-7 (Homo sapiens, UniProt P13612+P26010); test: Inhibition of integrin alpha4-beta7 adhesion to JY cells; assay type: cell-based; procedure, shortened: as §2
T2 sequence (P13612 whole entry): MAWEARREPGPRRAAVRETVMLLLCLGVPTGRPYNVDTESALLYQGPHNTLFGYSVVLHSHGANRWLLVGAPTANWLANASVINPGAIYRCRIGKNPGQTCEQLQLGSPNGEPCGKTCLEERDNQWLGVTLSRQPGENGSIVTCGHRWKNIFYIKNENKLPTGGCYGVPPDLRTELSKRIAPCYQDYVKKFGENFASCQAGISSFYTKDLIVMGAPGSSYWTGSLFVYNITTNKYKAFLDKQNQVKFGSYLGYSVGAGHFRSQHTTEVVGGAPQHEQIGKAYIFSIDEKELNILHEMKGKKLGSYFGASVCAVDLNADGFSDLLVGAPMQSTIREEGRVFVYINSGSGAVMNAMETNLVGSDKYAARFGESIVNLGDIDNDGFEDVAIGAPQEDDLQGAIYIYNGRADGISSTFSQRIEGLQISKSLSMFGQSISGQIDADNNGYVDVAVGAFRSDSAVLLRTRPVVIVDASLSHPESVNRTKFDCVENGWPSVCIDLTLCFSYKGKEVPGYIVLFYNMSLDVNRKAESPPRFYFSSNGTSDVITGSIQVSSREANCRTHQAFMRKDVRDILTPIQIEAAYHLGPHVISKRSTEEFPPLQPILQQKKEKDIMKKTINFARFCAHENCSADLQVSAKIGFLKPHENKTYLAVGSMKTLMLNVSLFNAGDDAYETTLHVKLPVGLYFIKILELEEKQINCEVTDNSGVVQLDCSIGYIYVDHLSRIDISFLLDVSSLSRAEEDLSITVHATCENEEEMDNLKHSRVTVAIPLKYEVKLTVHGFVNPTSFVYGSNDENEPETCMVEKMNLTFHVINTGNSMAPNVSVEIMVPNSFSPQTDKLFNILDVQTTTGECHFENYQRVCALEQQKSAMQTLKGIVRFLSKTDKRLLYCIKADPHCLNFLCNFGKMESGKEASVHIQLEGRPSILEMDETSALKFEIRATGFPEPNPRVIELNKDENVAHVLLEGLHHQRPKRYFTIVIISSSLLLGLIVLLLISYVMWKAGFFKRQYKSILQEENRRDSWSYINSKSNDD
T2 sequence (P26010 whole entry): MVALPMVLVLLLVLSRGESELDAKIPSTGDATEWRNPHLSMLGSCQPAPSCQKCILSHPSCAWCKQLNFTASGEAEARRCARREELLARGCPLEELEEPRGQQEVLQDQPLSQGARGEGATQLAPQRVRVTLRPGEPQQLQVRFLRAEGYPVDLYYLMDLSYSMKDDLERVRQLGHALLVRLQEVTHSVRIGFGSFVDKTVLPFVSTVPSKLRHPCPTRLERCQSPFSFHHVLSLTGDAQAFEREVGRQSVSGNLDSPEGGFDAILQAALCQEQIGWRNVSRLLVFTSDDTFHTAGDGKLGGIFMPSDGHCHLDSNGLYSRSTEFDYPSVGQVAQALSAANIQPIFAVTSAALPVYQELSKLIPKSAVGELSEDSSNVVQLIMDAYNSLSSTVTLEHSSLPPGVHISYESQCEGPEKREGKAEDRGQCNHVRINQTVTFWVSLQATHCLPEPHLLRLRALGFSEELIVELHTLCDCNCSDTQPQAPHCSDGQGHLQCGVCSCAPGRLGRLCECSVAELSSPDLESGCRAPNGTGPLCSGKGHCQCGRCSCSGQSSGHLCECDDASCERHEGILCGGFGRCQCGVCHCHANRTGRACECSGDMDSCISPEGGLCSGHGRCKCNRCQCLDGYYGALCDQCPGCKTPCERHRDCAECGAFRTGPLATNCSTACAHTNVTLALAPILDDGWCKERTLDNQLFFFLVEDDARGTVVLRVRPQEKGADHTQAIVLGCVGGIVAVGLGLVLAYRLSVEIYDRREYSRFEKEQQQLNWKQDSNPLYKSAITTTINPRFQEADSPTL

Integrin alpha-5/beta-1 = Integrin alpha-5/beta-1 (Homo sapiens, UniProt P05556+P08648); test: Inhibition of integrin alpha5-beta1 adhesion to K562 cells; assay type: cell-based; procedure, shortened: as §2
Integrin alpha-4/beta-1 [6] = target: T1, Integrin alpha-4/beta-1; test: Inhibition of integrin alpha4-beta1 binding to VCAM-Ig; assay type: protein-complex assay
Integrin alpha-4/beta-1 [7] = target: T1, Integrin alpha-4/beta-1; test: Inhibition of integrin alpha4-beta1 adhesion to Jurkat cells (No inhibition); assay type: cell-based; procedure, shortened: as §1
Integrin alpha-4/beta-1 [8] = target: T1, Integrin alpha-4/beta-1; test: Inhibition of VCAM-Ig binding to integrin alpha4-beta1 of Jurkat cells; assay type: cell-based
[9] = target: Integrin alpha1/beta1 (Homo sapiens); test: Inhibition of integrin alpha1-beta1 adhesion using K562 cells expressing alpha-1

| SMILES | IC50 (Integrin alpha-4/beta-1 [2]) | IC50 (Integrin alpha-4/beta-1 [6]) | other results |
| --- | --- | --- | --- |
| Cc1ccccc1NC(=O)Nc1ccc(CC(=O)N[C@@H](CC(C)C)C(=O)N[C@@H](CC(=O)O)C(=O)O)cc1 | 68 nM | 18 nM | IC50 [1]: > 100000 nM; IC50 [3]: > 100000 nM; IC50 [4]: > 100000 nM; IC50 [5]: > 100000 nM; IC50 (Integrin alpha-4/beta-7): 59000 nM; IC50 (Integrin alpha-5/beta-1): > 100000 nM |
| Cc1ccccc1NC(=O)Nc1ccc(CC(=O)O)cc1 | – | – | IC50 (Integrin alpha-4/beta-1 [7]): Not Active; IC50 (Integrin alpha-4/beta-1 [8]): No inhibition |
| CC(C)C[C@H](NC(=O)Cc1ccc(NC(=O)Nc2ccccc2)cc1)C(=O)N[C@@H](CC(=O)O)C(=O)N[C@H](C(=O)O)C(C)C | 30 nM | 3 nM | – |
| CC(C)C[C@H](NC(=O)Cc1ccc(NC(=O)c2ccccc2)cc1)C(=O)N[C@@H](CC(=O)O)C(=O)N[C@H](C(=O)O)C(C)C | 3250 nM | 295 nM | – |
| CC(C)C[C@H](NC(=O)Cc1ccc(O)cc1)C(=O)N[C@@H](CC(=O)O)C(=O)N[C@H](C(=O)O)C(C)C | 5000 nM | 430 nM | – |
| Cc1ccccc1NC(=O)Nc1ccc(CC(=O)N[C@@H](CC(C)C)C(=O)N[C@@H](CC(=O)O)C(=O)N[C@H](C(=O)O)C(C)C)cc1 | 6 nM | 0.6 nM | IC50 [1]: > 50000 nM; IC50 [9]: > 100000 nM; IC50 [3]: > 100000 nM; IC50 [4]: > 100000 nM; IC50 (Integrin alpha-4/beta-7): 8000 nM; IC50 (Integrin alpha-5/beta-1): > 100000 nM |
| Cc1ccccc1NC(=O)Nc1ccc(CC(=O)N[C@@H](CC(C)C)C(=O)O)cc1 | – | – | IC50 (Integrin alpha-4/beta-1 [7]): Not Active; IC50 (Integrin alpha-4/beta-1 [8]): No inhibition |
| CC(C)C[C@H](NC(=O)Cc1ccc(NC(=O)OCc2ccccc2)cc1)C(=O)N[C@@H](CC(=O)O)C(=O)N[C@H](C(=O)O)C(C)C | 200 nM | 30 nM | – |
| CC[C@H](C)[C@H](N)C(=O)N[C@@H](CC(C)C)C(=O)N[C@@H](CC(=O)O)C(=O)N[C@H](C(=O)O)C(C)C (H-ILDV-OH) | 175000 nM | 66000 nM | – |
| CC(C)C[C@H](NC(=O)[C@@H](N)Cc1ccc(O)cc1)C(=O)N[C@@H](CC(=O)O)C(=O)N[C@H](C(=O)O)C(C)C (H-YLDV-OH) | 51000 nM | 12600 nM | – |
| CC(C)C[C@H](NC(=O)Cc1ccccc1)C(=O)N[C@@H](CC(=O)O)C(=O)N[C@H](C(=O)O)C(C)C (PhAc-Leu-Asp-Val-OH) | 40000 nM | 1000 nM | – |
| Cc1ccccc1NC(=O)Nc1ccc(CC(=O)N[C@@H](CCCCNC(=O)CCCCCN)C(=O)N[C@@H](CC(=O)O)C(=O)N[C@H](C(=O)N2CCC[C@H]2C(=O)O)C(C)C)cc1 ({NH(2-Me-phenyl)-CO}-[X1]K(Ahx)DVP-OH) | 20 nM | 4 nM | – |
| Cc1ccccc1NC(=O)Nc1ccc(CC(=O)N[C@@H](CC(C)C)C(=O)N[C@@H](CC(=O)O)C(=O)N[C@H](C(=O)N2CCC[C@H]2C(N)=O)C(C)C)cc1 ({NH(2-Me-phenyl)-CO}-[X1]LDVP-NH2) | 8 nM | 1 nM | – |
| Cc1ccccc1NC(=O)Nc1ccc(CC(=O)N[C@@H](CC(C)C)C(=O)N[C@@H](CC(=O)O)C(=O)N[C@H](C(=O)N2CCC[C@H]2C(=O)O)C(C)C)cc1 ({NH(2-Me-phenyl)-CO}-[X1]LDVP-OH) | – | – | IC50 [1]: > 100000 nM; IC50 [3]: > 100000 nM; IC50 [4]: > 100000 nM; IC50 [5]: > 100000 nM; IC50 (Integrin alpha-4/beta-7): 2000 nM |
| Cc1ccccc1NC(=O)Nc1ccc(CC(=O)N[C@@H](CC(C)C)C(=O)N[C@@H](CC(=O)O)C(=O)N[C@H](C(=O)N2CCC[C@H]2C(=O)N[C@@H](CO)C(=O)N[C@H](C(=O)O)[C@@H](C)O)C(C)C)cc1 ({NH(2-Me-phenyl)-CO}-[X1]LDVPST-OH) | 5 nM | 1 nM | – |
